Laboratory results reported in PMC7598728 (Biochemistry, 2020).

Key:
[1] = test system: Vero cells; assay: Compound cytotoxicity; format: cell-based; conditions: 25 μM, no virus, 3 days, triplicate, values <1 = cytotoxic
Method in brief: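 Vero cells seeded at 1 × 10^4 cells/well were exposed the next day, with no virus, to the DMSO-dissolved test compound. Handling matched the infected viability assay, including the 1 h 37 °C compound pre-incubation step. Viability was read by CellTiter-Fluor after 3 days.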

[2] = test system: Zika-induced caspase 3/7 activity in Vero cells; assay: Caspase activity assay; format: cell-based, Zika virus; conditions: tested at 25 μM; relative to virus alone or virus with DMSO
Method in brief: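 ZIKV MR766 was pre-incubated with the DMSO-dissolved test compound or controls for 1 h at 37 °C, then added to Vero cells seeded at 1 × 10^4 cells/well the previous day (medium removed). Cells were incubated 3 days, viability read first (CellTiter-Fluor), then caspase 3/7 luminescence (Caspase-Glo 3/7). Run in triplicate.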

[3] = test system: Zika strain MR766 (infectivity in Vero cells); assay: TCID50 end point dilution infectivity assay; format: cell-based, Zika virus; conditions: tested at 25 μM; activity cutoff <0.6
Method in brief: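 End-point dilution: Vero cells were seeded at 2 × 10^4 cells/well. The next day, medium was replaced with serial dilutions of ZIKV, untreated or pretreated 1 h at 37 °C with the test compound or controls. After 6 days at 37 °C, cells were fixed in 3.7% formaldehyde and stained with crystal violet. Wells were scored for CPE, and TCID50 was calculated by the Reed and Muench method.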

[4] = test system: Zika strain MR766 (ZIKV-induced cell killing of Vero cells); assay: Cell viability assay in the presence of virus; format: cell-based, Zika virus; conditions: tested at 25 μM; values over 1 signify inhibition of ZIKV-induced cell killing
Method in brief: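 Vero cells (DMEM, 10% heat-inactivated FBS, 37 °C, 5% CO2) were seeded at 1 × 10^4 cells/well. The next day they were infected with ZIKV that had been pretreated 1 h at 37 °C with the DMSO-dissolved test compound or controls. After 3 days, viability was read by CellTiter-Fluor fluorescence and normalized to infected cells. Run in triplicate.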

Row | SMILES | compound cytotoxicity [1] | caspase activity [2] | TCID50 infectivity [3] | cell viability (normalized to ZIKV-infected cells) [4]
1 | C#C[C@@]1(O)[C@H](O)[C@@H](CO)O[C@H]1n1ccc2c(N)ncnc21 [NITD008] | some cytotoxicity | suppressed caspase activity | < 0.6 | > 1.0
2 | C[C@H](NC(=O)C(=O)Nc1ccccc1C(C)(C)C)C(=O)N[C@@H](CC(=O)O)C(=O)COc1c(F)c(F)cc(F)c1F [emricasan] |  | suppressed caspase activity |  | 
